From PubChem BioAssay
Hits are enriched below; roughly 3.3% of the tested compounds scored in any of these assays.
XiGFP reactiv – activators of X-chromosome reactivation in mouse fibroblasts; XiGFP mouse fibroblasts, % GFP-positive cells imaging, 3 d; cells co-treated with 5-aza-dC sensitizer; scaled so ellipticine positive control = 100%; actives 0.055% (n = 360,000); activation, % at 7.58 µM;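 active = mean normalized replicate activation at least 10% and every replicate at or above 10%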;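 note: 0% = median of on-plate neutral control wells and 100% = ellipticine 6 µM median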
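System: XiGFP fibroblasts, SV40-immortalized. Medium: DMEM plus 5-aza-dC sensitizer. Doses: single point. Timing: 3 d treatment, 15 min room-temperature fixation. Control set: ellipticine 6 µM.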
FGF22 binding – shifts melting point of recombinant human FGF22. AID 651658. actives 1.5% (n = 340,000). activity (Tm shift, normalised), % at 9.99 µM. Q9HCT0. recombinant FGF22 thermal shift, SYPRO orange fluorescence; percent of sucrose octasulfate shift, DMSO zero;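 active = mean Tm shift, scaled 0 neutral to 100 positive control, at about 1.3% or above, every replicate too, limit read from the data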
PglD inh – blocks C. jejuni PglD acetyltransferase activity; actives 0.098% (n = 360,000); AID 602405; inhibition, % at 12.5 µM; purified PglD enzyme, DTNB colorimetric CoA detection; in the data active = inhibition above about 16%, passing the limit was not always enough
E-sel inducer – E-selectin induction on HUVECs; P16581; HUVEC E-selectin immunofluorescence imaging; normalized: neutral wells 0, TNF-alpha wells 100; activation, % at 7.58 µM; actives 0.37% (n = 260,000); AID 686992;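 active = mean E-selectin-positive cell signal at least 10% of the positive control, reached in at least 60% of replicates, without over 20% cell loss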
Target sequence (P16581 whole entry, looked up): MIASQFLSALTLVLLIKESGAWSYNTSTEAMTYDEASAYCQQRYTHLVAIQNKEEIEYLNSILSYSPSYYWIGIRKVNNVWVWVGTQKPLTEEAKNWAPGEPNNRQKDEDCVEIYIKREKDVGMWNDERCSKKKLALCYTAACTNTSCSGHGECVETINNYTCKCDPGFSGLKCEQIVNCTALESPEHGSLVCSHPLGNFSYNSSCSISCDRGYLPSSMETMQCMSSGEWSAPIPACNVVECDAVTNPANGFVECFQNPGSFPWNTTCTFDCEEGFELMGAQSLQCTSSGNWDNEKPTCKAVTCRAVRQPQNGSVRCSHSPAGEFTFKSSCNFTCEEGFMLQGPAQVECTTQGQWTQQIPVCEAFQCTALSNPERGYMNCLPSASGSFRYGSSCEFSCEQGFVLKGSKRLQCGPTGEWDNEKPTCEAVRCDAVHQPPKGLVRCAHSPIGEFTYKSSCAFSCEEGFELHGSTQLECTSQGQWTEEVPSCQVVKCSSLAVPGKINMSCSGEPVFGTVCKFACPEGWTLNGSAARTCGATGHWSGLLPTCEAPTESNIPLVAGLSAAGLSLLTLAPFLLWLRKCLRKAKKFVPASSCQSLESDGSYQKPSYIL
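Test system: HUVEC; input: 3,000 HUVEC/well; measured by: immunofluorescence imaging; read-out: % PE-positive cells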
DENV2 CPE – protects cells from dengue virus 2 cytopathic effect | CPE inhibition, % at 9.99 µM | actives 1.7% (n = 350,000) | DENV2-infected cells, cytopathic effect rescue, plate reader | AID 651640; in the data active = CPE inhibition above about 20%, passing the limit was not always enough; tested in BHK-21 cells;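 note: 0% = median of neutral control wells and 100% = median of positive control wells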
Statin myotox sup – suppression of simvastatin myotoxicity; C2C12 myotubes + simvastatin, ATP luminescence, 48 h; scaled: DMSO 0, geranylgeraniol control 100; rescue of ATP level, % at 7.49 µM; actives 0.78% (n = 330,000); AID 602340;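 active = mean ATP rescue above about 67%, or every replicate alone reaching that limit, limit read from the data, passing the limit was not always enough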;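 note: myotubes were challenged with 10 µM simvastatin during compound exposure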
Active calls of the source: *; ! = not confirmed by another sample.

How did O=C(O)CC1SC(=Nc2ccccc2)N(c2ccccc2)C1=O (configuration not stated) do in these assays?
PglD inh: -6.4; Statin myotox sup: 115.3*

Results for CCCN1[C@@H]2c3ccc(-c4cccc(F)c4)c(=O)n3C[C@H]1[C@H](CO)[C@H]2C(=O)N(C)C ?
XiGFP reactiv: 0.2; E-sel inducer: -0.3; DENV2 CPE: inconclusive

How did CCN(CC)C(=O)C1=C(C)N(Cc2ccccc2)C(=O)C(CC(=O)NCc2cccs2)C1 (configuration not stated) do in these assays?
XiGFP reactiv: -0.1; FGF22 binding: 43.7*; PglD inh: -5.5; E-sel inducer: -0.3; DENV2 CPE: 5.8; Statin myotox sup: 1.8

Results for C[C@H](CO)N1C[C@H](C)[C@H](CN(C)CC2CCCCC2)Oc2c(NS(=O)(=O)c3cccs3)cccc2C1=O ?
XiGFP reactiv: 0.5; FGF22 binding: -0.7; PglD inh: 1.1; DENV2 CPE: 0.1; Statin myotox sup: 1.9

How did C[C@@H]1CN([C@H](C)CO)C(=O)c2cc(NS(C)(=O)=O)ccc2O[C@@H]1CN(C)Cc1ccc(C(F)(F)F)cc1 do in these assays?
XiGFP reactiv: -0.1; FGF22 binding: 0.7; PglD inh: 3.2; E-sel inducer: 110.3*; DENV2 CPE: -9.4; Statin myotox sup: -17.9

What do the screens show for `COCCNC(=O)Nc1ccc2nc(-c3cccs3)c(-c3cccs3)nc2c1`?
PglD inh: 4.0; Statin myotox sup: 125.0*

Results for C[C@@H]1CN([C@@H](C)CO)C(=O)Cc2cc(NC(=O)CCCCCC(=O)Nc3ccccc3N)ccc2O[C@H]1CN(C)S(=O)(=O)c1ccccc1 ?
XiGFP reactiv: 0.0; FGF22 binding: 0.0; PglD inh: -0.4; E-sel inducer: 0.7; DENV2 CPE: -5.3; Statin myotox sup: -23.3

What do the screens show for `CCCCOC(=O)CSC1=C(C#N)C(c2ccc3c(c2)OCO3)CC(=O)N1` (configuration not stated)?
PglD inh: 0.8; Statin myotox sup: 101.5*

What do the screens show for `CC(=O)Nc1ccc2nc(NC(=O)c3ccc([N+](=O)[O-])o3)sc2c1`?
XiGFP reactiv: -0.1; FGF22 binding: -0.1; PglD inh: -0.9; E-sel inducer: -0.1; DENV2 CPE: -1.3; Statin myotox sup: 114.0*

How did COc1ccc(CCC(C)NCc2cc(OC)cc(OC)c2)cc1 (configuration not stated) do in these assays?
XiGFP reactiv: 0.0; FGF22 binding: -0.1; PglD inh: -2.5; E-sel inducer: 0.2; DENV2 CPE: -1.6; Statin myotox sup: 6.5

What do the screens show for `CC(C)NC(=O)Nc1ccc2c(c1)C(=O)N([C@@H](C)CO)C[C@@H](C)[C@@H](CN(C)Cc1ccncc1)OCCCC[C@H](C)O2`?
XiGFP reactiv: 0.1; FGF22 binding: -0.3; PglD inh: -0.3; E-sel inducer: -0.2; DENV2 CPE: 1.1

Results for CCCCCCCCN1C(=O)[C@H](CC(=O)NCc2cccs2)C[C@@]2(C(=O)OCC)CCCC=C12 ?
XiGFP reactiv: 0.0; FGF22 binding: -0.1; DENV2 CPE: -0.5

What do the screens show for `Cc1ccc(C(O)CN2C3=NCCN3c3ccccc32)cc1` (configuration not stated)?
PglD inh: -3.0; Statin myotox sup: 121.4*

What do the screens show for `C[C@H](CO)N1C[C@H](C)[C@H](CN(C)Cc2ccncc2)OCCCC[C@H](C)Oc2ccc(NS(=O)(=O)c3ccccc3)cc2C1=O`?
XiGFP reactiv: 0.3; FGF22 binding: 0.8; PglD inh: 2.8; DENV2 CPE: 73.0*

How did C[C@@H]1CN([C@H](C)CO)C(=O)c2cc(NC(=O)c3ccncc3)ccc2O[C@@H](C)CCCCO[C@H]1CN(C)Cc1ccc(Cl)c(Cl)c1 do in these assays?
XiGFP reactiv: 0.2; FGF22 binding: -0.1; E-sel inducer: -0.1; DENV2 CPE: 85.4*

Results for COc1ccc(NC(=O)N(C)C[C@H]2Oc3ncc(-c4ccc(C#N)cc4)cc3C(=O)N([C@@H](C)CO)C[C@@H]2C)cc1 ?
XiGFP reactiv: 0.1; FGF22 binding: -0.1; PglD inh: 3.5; E-sel inducer: 0.3; DENV2 CPE: -5.3; Statin myotox sup: 9.8

How did Cn1cnc(S(=O)(=O)N[C@H]2C=C[C@H](CC(=O)NCC3CCCCC3)O[C@H]2CO)c1 do in these assays?
XiGFP reactiv: -0.2; FGF22 binding: 0.3; PglD inh: -0.6; E-sel inducer: -0.3; DENV2 CPE: inconclusive; Statin myotox sup: -2.8

What do the screens show for `CN1C[C@@H]2[C@H](c3ccccc31)[C@H](CO)N2C(=O)CN1CCOCC1`?
XiGFP reactiv: 0.3; FGF22 binding: 0.1; PglD inh: 2.9; E-sel inducer: -0.4; DENV2 CPE: 37.2*; Statin myotox sup: -16.9

Results for C/C=C/c1ccccc1[C@H]1[C@@H](C#N)N(C(=O)CN2CCOCC2)[C@@H]1CO ?
XiGFP reactiv: 0.0; E-sel inducer: 0.1; DENV2 CPE: 38.6*

How did C[C@H](CO)N1C[C@H](C)[C@@H](CN(C)C(=O)c2cccc(F)c2)Oc2cc(-c3cccc(F)c3)ccc2S1(=O)=O do in these assays?
XiGFP reactiv: -0.9; FGF22 binding: -0.7; PglD inh: 1.5; E-sel inducer: 0.2; DENV2 CPE: -11.3; Statin myotox sup: -38.4

What do the screens show for `O=C(Nc1ccc2snnc2c1)N1CCOCC1`?
PglD inh: 0.1; Statin myotox sup: 9.5

How did CCN1/C(=C/C(C)=C/c2sc3ccccc3[n+]2CC)Sc2ccccc21 do in these assays?
XiGFP reactiv: 3.6; FGF22 binding: -0.1; PglD inh: -6.9; E-sel inducer: 155.3*; DENV2 CPE: -3.6; Statin myotox sup: -113.9

What do the screens show for `O=C(NCC[C@H]1CC[C@H](NC(=O)c2cnccn2)[C@@H](CO)O1)Nc1ccc(F)cc1`?
XiGFP reactiv: -0.1; FGF22 binding: -0.1; PglD inh: -1.0; E-sel inducer: 0.3; DENV2 CPE: 22.1*; Statin myotox sup: -1.3

What do the screens show for `Cc1cc(C(=O)Nc2cccc3c2O[C@H](CN(C)Cc2ccc4c(c2)OCO4)[C@H](C)CN([C@@H](C)CO)C3=O)n(C)n1`?
XiGFP reactiv: 0.4; PglD inh: 1.4; E-sel inducer: -10.2; DENV2 CPE: 8.0; Statin myotox sup: -12.3
